Measured values taken from ChEMBL document CHEMBL4257459, “Synergistic antifungal effect of cyclized chalcone derivatives and fluconazole against Candida albicans” (2017).
≈ marks a conversion by molar mass, not a printed value.

How the values were obtained:
[1] = tested on: Candida albicans; test: Antifungal activity against fluconazole susceptible Candida albicans 0079gr by CLSI protocol based broth microdilution method; format: functional
Outline: (§1)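 Clinical isolates and control strain subcultured at least twice on TSA, 37 °C, 48 h. MICs by CLSI M27-A3 broth microdilution; compounds dissolved in DMSO to 2000 μg mL–1 stock. Fluconazole positive control, culture, media and DMSO vehicle controls in each run. Duplicate experiments; MIC in μg mL–1.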

[2] = tested on: Candida albicans; test: Inhibition of ABC efflux pumps in fluconazole susceptible Candida albicans 004gr assessed as reduction in energy-dependent rhodamine 6G efflux in presence of 0.1 M glucose after 25 mins by fluorescence assay relative to control
Outline: (§2)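 Cells grown in TSB at 37 °C for 8 h, washed, resuspended in glucose-free PBS at 1 × 10^8 cells. De-energized 45 min with 5 mM deoxyglucose plus 5 mM dinitrophenol. […] Washed, sampled 5–25 min, then 0.1 M glucose added. Absorbance 527 nm, R6G from standard curve.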

[3] = tested on: Candida albicans; test: Inhibition of ABC efflux pumps in fluconazole susceptible Candida albicans 003gr assessed as reduction in energy-dependent rhodamine 6G efflux in presence of 0.1 M glucose after 25 mins […] relative to control
[4] = tested on: Candida albicans; test: Antifungal activity against fluconazole resistant Candida albicans A171 in presence of fluconazole by CLSI protocol based broth microdilution method; format: functional
Outline: (§3)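 Checkerboard-style combination with fluconazole at a 1 : 1 ratio, over concentrations 2–4 fold below each agent's MIC alone, by CLSI broth microdilution. Fractional inhibitory concentration index calculated and interpreted as synergy (<0.5), additive (0.5–1), indifferent or antagonistic.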

[5] = tested on: Candida albicans; test: Antifungal activity against fluconazole susceptible Candida albicans 0072gr in presence of fluconazole by CLSI protocol based broth microdilution method; format: functional
[6] = tested on: Candida albicans; test: Antifungal activity against fluconazole resistant Candida albicans 167-1 by CLSI protocol based broth microdilution method; format: functional
Outline: (§4)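 Broth microdilution per CLSI M27-A3 against clinical C. albicans isolates. Strains sub-cultured at least twice on Tryptone Soya Agar, 37 °C, 48 h. Compounds dissolved in DMSO at 2000 μg mL–1 stock. Fluconazole positive control, plus culture, media and vehicle controls. Run in duplicate; MIC in μg mL–1.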

[7] = tested on: Candida albicans; test: Antifungal activity against fluconazole resistant Candida albicans 167-2 by CLSI protocol based broth microdilution method; format: functional; outline: as §4
[8] = tested on: Candida albicans; test: Antifungal activity against fluconazole susceptible Candida albicans 004B1 in presence of fluconazole by CLSI protocol based broth microdilution method; format: functional
[9] = tested on: Candida albicans; test: Inhibition of ABC efflux pumps in fluconazole susceptible Candida albicans 0079gr assessed as reduction in energy-dependent rhodamine 6G efflux in presence of 0.1 M glucose after 25 mins by fluorescence assay relative to control; outline: as §2
[10] = tested on: Candida albicans; test: Antifungal activity against fluconazole susceptible Candida albicans 002B1 by CLSI protocol based broth microdilution method; format: functional; outline: as §1
[11] = tested on: Candida albicans; test: Inhibition of ABC efflux pumps in fluconazole susceptible Candida albicans 004B1 assessed as reduction in energy-dependent rhodamine 6G efflux in presence of 0.1 M glucose after 25 mins by fluorescence assay relative to control; outline: as §2
[12] = tested on: Candida albicans; test: Inhibition of ABC efflux pumps in fluconazole resistant Candida albicans 167-1 assessed as reduction in energy-dependent rhodamine 6G efflux in presence of 0.1 M glucose after 25 mins […] relative to control
[13] = tested on: Candida albicans; test: Antifungal activity against Candida albicans ATCC 90028 in presence of fluconazole by CLSI protocol based broth microdilution method; format: functional
[14] = tested on: Candida albicans; test: Antifungal activity against fluconazole resistant Candida albicans 167-1 in presence of fluconazole by CLSI protocol based broth microdilution method; format: functional; outline: as §3
[15] = tested on: Candida albicans; test: Antifungal activity against fluconazole susceptible Candida albicans 003gr by CLSI protocol based broth microdilution method; format: functional; outline: as §1
[16] = tested on: Candida albicans; test: Antifungal activity against fluconazole susceptible Candida albicans 002B1 in presence of fluconazole by CLSI protocol based broth microdilution method; format: functional
[17] = tested on: Candida albicans; test: Antifungal activity against fluconazole resistant Candida albicans A171 by CLSI protocol based broth microdilution method; format: functional; outline: as §4
[18] = tested on: Candida albicans; test: Antifungal activity against fluconazole susceptible Candida albicans 004B1 by CLSI protocol based broth microdilution method; format: functional; outline: as §1
[19] = tested on: Candida albicans; test: Inhibition of ABC efflux pumps in fluconazole susceptible Candida albicans 002B1 assessed as reduction in energy-dependent rhodamine 6G efflux in presence of 0.1 M glucose after 25 mins […] relative to control
[20] = tested on: Candida albicans; test: Inhibition of ABC efflux pumps in fluconazole resistant Candida albicans A171 assessed as reduction in energy-dependent rhodamine 6G efflux in presence of 0.1 M glucose after 25 mins by fluorescence assay relative to control; outline: as §2
[21] = tested on: Candida albicans; test: Inhibition of ABC efflux pumps in fluconazole resistant Candida albicans 167-2 assessed as reduction in energy-dependent rhodamine 6G efflux in presence of 0.1 M glucose after 25 mins […] relative to control
[22] = tested on: Candida albicans; test: Inhibition of ABC efflux pumps in fluconazole susceptible Candida albicans 0072gr assessed as reduction in energy-dependent rhodamine 6G efflux in presence of 0.1 M glucose after 25 mins […] relative to control
[23] = tested on: Candida albicans; test: Inhibition of ergosterol biosynthesis in fluconazole resistant Candida albicans A171 at 0.5 to 1 times MIC relative to control; format: functional
Outline: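 Total sterols quantified by alcoholic KOH extraction in cells grown in 50 ml TSB with compounds at MIC and ½ MIC; untreated and 8 μg mL–1 fluconazole controls. Spectral scan; ergosterol content from A281.5 and A230 absorbances, dilution factor and pellet weight, correcting for 24(28) DHE.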

[24] = tested on: Candida albicans; test: Antifungal activity against fluconazole susceptible Candida albicans 004gr in presence of fluconazole by CLSI protocol based broth microdilution method; format: functional
[25] = tested on: Candida albicans; test: Antifungal activity against fluconazole susceptible Candida albicans 0079gr in presence of fluconazole by CLSI protocol based broth microdilution method; format: functional
[26] = tested on: Candida albicans; test: Antifungal activity against fluconazole susceptible Candida albicans 0072gr by CLSI protocol based broth microdilution method; format: functional; outline: as §1
[27] = tested on: Candida albicans; test: Antifungal activity against fluconazole susceptible Candida albicans 004gr by CLSI protocol based broth microdilution method; format: functional; outline: as §1
[28] = tested on: Candida albicans; test: Inhibition of ergosterol biosynthesis in fluconazole susceptible Candida albicans ATCC 90028 at 0.5 to 1 times MIC relative to control; format: functional
Outline: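 ATCC90028 grown in 50 ml TSB with MIC and ½ MIC of compound; untreated and 8 μg mL–1 fluconazole controls. Sterols extracted by alcoholic KOH method and spectrophotometrically scanned; ergosterol % calculated from A281.5 and A230 (E values 290 and 518) with dilution factor, per pellet weight.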

[29] = tested on: Candida albicans; test: Antifungal activity against fluconazole susceptible Candida albicans 003gr in presence of fluconazole by CLSI protocol based broth microdilution method; format: functional
[30] = tested on: Candida albicans; test: Antifungal activity against Candida albicans ATCC 90028 by CLSI protocol based broth microdilution method; format: functional; outline: as §1
[31] = tested on: Candida albicans; test: Antifungal activity against fluconazole resistant Candida albicans 167-2 in presence of fluconazole by CLSI protocol based broth microdilution method; format: functional; outline: as §3

SMILES	MIC [1] [µg/mL]	inhibition [2] [%]	inhibition [3] [%]	fractional inhibitory concentration index (FICI) [4]	fractional inhibitory concentration index (FICI) [5]	MIC [6] [µg/mL]	MIC [7] [µg/mL]	fractional inhibitory concentration index (FICI) [8]	inhibition [9] [%]	MIC [10] [µg/mL]	inhibition [11] [%]	inhibition [12] [%]	fractional inhibitory concentration index (FICI) [13]	fractional inhibitory concentration index (FICI) [14]	MIC [15] [µg/mL]	fractional inhibitory concentration index (FICI) [16]	MIC [17] [µg/mL]	MIC [18] [µg/mL]	inhibition [19] [%]	inhibition [20] [%]	other results
O=C1NC(c2ccccc2)=CC(c2ccccc2)N1 (configuration not stated)	1 to 8 (≈ 4 to 32 µM)	< 20	< 20	0.129 - 0.27	0.31 - 1.5	8 to 16 (≈ 32 to 63.9 µM)	8 to 16 (≈ 32 to 63.9 µM)	0.31 - 1.5	< 20	1 to 8 (≈ 4 to 32 µM)	< 20	< 20	0.31 - 1.5	0.129 - 0.27	1 to 8 (≈ 4 to 32 µM)	0.31 - 1.5	8 to 16 (≈ 32 to 63.9 µM)	1 to 8 (≈ 4 to 32 µM)	< 20	< 20	inhibition [21]: < 20%; inhibition [22]: < 20%; inhibition (INH) [23]: 49 - 94%; fractional inhibitory concentration index (FICI) [24]: 0.31 - 1.5; fractional inhibitory concentration index (FICI) [25]: 0.31 - 1.5; MIC [26]: 1 to 8 µg/mL (≈ 4 to 32 µM); MIC [27]: 1 to 8 µg/mL (≈ 4 to 32 µM); inhibition (INH) [28]: 66 - 99%; fractional inhibitory concentration index (FICI) [29]: 0.31 - 1.5; MIC [30]: 1 to 8 µg/mL (≈ 4 to 32 µM); fractional inhibitory concentration index (FICI) [31]: 0.129 - 0.27
c1ccc(C2=NOC(c3ccccc3)C2)cc1 (configuration not stated)	4 to 31 (≈ 17.9 to 139 µM)	< 20	< 20	0.531 - 0.56	0.75 - 2	16 to 31 (≈ 71.7 to 139 µM)	16 to 31 (≈ 71.7 to 139 µM)	0.75 - 2	< 20	4 to 31 (≈ 17.9 to 139 µM)	< 20	< 20	0.75 - 2	0.531 - 0.56	4 to 31 (≈ 17.9 to 139 µM)	0.75 - 2	16 to 31 (≈ 71.7 to 139 µM)	4 to 31 (≈ 17.9 to 139 µM)	< 20	< 20	inhibition [21]: < 20%; inhibition [22]: < 20%; inhibition (INH) [23]: 49 - 94%; fractional inhibitory concentration index (FICI) [24]: 0.75 - 2; fractional inhibitory concentration index (FICI) [25]: 0.75 - 2; MIC [26]: 4 to 31 µg/mL (≈ 17.9 to 139 µM); MIC [27]: 4 to 31 µg/mL (≈ 17.9 to 139 µM); inhibition (INH) [28]: 66 - 99%; fractional inhibitory concentration index (FICI) [29]: 0.75 - 2; MIC [30]: 4 to 31 µg/mL (≈ 17.9 to 139 µM); fractional inhibitory concentration index (FICI) [31]: 0.531 - 0.56
